ChEMBL document CHEMBL1125477, “Highly potent and selective heptapeptide antagonists of the neurokinin NK-2 receptor” (J Med Chem, 1992)
Square brackets hold non-standard residues; d marks the D form. Peptide text beside a SMILES is read from it. * marks the point of attachment. Nle = CCCC[C@H](N)C(=O)O; Bz = O=C(c1ccccc1)*

Columns and labels:
[1] = target: T1, Neuromedin-K receptor (Rattus norvegicus) (UniProt P16177); assay: Compound was evaluated for antagonism of contractile response of rat portal vein at Tachykinin receptor 3; type: functional
T1 sequence (whole entry): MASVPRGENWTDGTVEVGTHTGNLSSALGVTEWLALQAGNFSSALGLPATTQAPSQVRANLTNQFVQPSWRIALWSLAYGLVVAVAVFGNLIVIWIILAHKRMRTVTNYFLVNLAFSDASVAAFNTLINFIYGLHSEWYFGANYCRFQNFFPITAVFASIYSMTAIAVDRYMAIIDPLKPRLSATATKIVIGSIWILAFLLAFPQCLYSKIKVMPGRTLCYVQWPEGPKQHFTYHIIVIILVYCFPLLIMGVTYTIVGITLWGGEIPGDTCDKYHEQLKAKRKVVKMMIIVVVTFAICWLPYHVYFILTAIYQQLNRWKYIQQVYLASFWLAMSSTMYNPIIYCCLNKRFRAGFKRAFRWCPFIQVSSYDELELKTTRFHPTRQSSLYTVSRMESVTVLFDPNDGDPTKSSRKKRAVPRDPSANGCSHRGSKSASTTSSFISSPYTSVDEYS
Procedure, shortened: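 Everted portal vein from male AHA rats (250–500 g). Contraction to senktide (NK-3). Agonist curves were repeated at least twice before exposure to one antagonist concentration per preparation. Concentration-ratio estimated graphically at the half-maximal level. pK_B = log(CR−1) − log(molar antagonist). Mean ± SE of four to eight tissues.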

[2] = target: Substance-P receptor (Cavia porcellus) (UniProt P30547); assay: Compound was evaluated for antagonism of contractile response of guinea pig ileum longitudinal smooth muscle (GPI) at Tachykinin receptor 1; type: functional, tissue-based
Sequence of Substance-P receptor (Cavia porcellus) (P30547 whole entry): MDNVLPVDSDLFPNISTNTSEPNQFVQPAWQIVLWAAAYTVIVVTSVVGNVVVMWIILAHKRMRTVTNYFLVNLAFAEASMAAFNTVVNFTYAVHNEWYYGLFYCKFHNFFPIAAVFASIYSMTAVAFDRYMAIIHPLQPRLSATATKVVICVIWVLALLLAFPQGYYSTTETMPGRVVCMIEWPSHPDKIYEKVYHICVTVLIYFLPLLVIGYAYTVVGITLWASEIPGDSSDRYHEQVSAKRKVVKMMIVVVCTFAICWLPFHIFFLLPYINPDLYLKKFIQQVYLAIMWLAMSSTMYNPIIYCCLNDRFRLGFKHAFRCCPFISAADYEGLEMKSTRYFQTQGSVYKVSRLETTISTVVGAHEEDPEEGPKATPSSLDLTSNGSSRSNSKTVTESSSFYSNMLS
Procedure, shortened: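 Isolated longitudinal smooth muscle of ileum from male Dunkin-Hartley guinea-pigs (300–600 g), killed by concussion and exsanguination. Contraction to SP methyl ester (NK-1 agonist). At least two control agonist curves, then one antagonist concentration per preparation. Concentration-ratio read graphically at half-maximal response. pK_B = log(CR−1) − log[antagonist]. Mean ± SE over four to eight tissues.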

[3] = target: T2, Substance-K receptor (Rattus norvegicus) (UniProt P16610); assay: Compound was evaluated for antagonism of contractile response of rat colon muscularis mucosae (RC) at Tachykinin receptor 2; type: functional, tissue-based; conditions: Muscularis mucosa
T2 sequence (whole entry): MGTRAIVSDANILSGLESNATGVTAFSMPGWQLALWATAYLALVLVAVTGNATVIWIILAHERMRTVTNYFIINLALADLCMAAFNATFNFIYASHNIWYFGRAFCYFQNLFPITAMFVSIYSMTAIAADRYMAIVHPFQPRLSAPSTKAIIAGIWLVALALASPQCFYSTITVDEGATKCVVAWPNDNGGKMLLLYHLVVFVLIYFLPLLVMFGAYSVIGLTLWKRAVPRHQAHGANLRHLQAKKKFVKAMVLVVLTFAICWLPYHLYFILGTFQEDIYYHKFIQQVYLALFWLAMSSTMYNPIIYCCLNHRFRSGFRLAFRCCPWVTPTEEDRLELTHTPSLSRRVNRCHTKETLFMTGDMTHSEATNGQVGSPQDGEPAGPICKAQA
Procedure, shortened: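 Colon muscularis mucosae from male AHA rats (250–500 g), killed by concussion and exsanguination. Contraction to neurokinin A (NK-2). At least two control agonist curves, then a single antagonist concentration per tissue. Equiactive agonist concentration-ratio taken at half-maximal response. pK_B = log(CR−1) − log[antagonist]. Mean ± SE over four to eight preparations.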

Structure (SMILES): CCCC[C@H](NC(=O)[C@@H]1CCCN1C(=O)[C@H]1CCCN1C(=O)[C@H](Cc1ccccc1)NC(=O)[C@@H](Cc1c[nH]c2ccccc12)NC(=O)[C@H](C)NC(=O)[C@H](CCC(N)=O)NC(=O)c1ccccc1)C(N)=O
- pKB [1]: 5.6
- pKB [2]: 6.6
- pKB [3]: 8.8

Structure (SMILES): CCCC[C@H](NC(=O)[C@@H]1CCCN1C(=O)[C@H]1CCCN1C(=O)[C@H](Cc1ccccc1)NC(=O)[C@@H](Cc1c[nH]c2ccccc12)NC(=O)[C@H](C)NC(=O)[C@H](C)NC(=O)OC(C)(C)C)C(N)=O
- pKB [1]: 4.7
- pKB [2]: 5.5
- pKB [3]: 9.3

Structure (SMILES): CCCC[C@H](NC(=O)[C@@H]1CCCN1C(=O)[C@H]1CCCN1C(=O)[C@H](Cc1ccccc1)NC(=O)[C@@H](Cc1c[nH]c2ccccc12)NC(=O)[C@H](C)NC(=O)[C@H](C)NC(=O)c1ccccc1)C(N)=O (Bz-AA[dW]F[dP]P[Nle]-NH2)
- pKB [1]: 6
- pKB [2]: 6.4
- pKB [3]: 9.6

Structure (SMILES): CCCC[C@H](NC(=O)[C@@H]1CCCN1C(=O)[C@H]1CCCN1C(=O)[C@H](Cc1ccccc1)NC(=O)[C@@H](Cc1c[nH]c2ccccc12)NC(=O)[C@H](C)NC(=O)[C@H](CCC(N)=O)NC(=O)OC(C)(C)C)C(N)=O
- pKB [1]: 5.1
- pKB [2]: 5.6
- pKB [3]: 7.9
